From ChEMBL document CHEMBL2401700, “Discovery of TD-8954, a clinical stage 5-HT(4) receptor agonist with gastrointestinal prokinetic properties” (Bioorg Med Chem Lett, 2013)
Calls of active or inactive are those of the source. No cut-off for these calls is given here.

Tests used:
[1] = Oral bioavailability in Sprague-Dawley rat at 5 mg/kg; assay type: ADME, organism-based; settings: in vivo
Cavia porcellus = experiment: Prokinetic activity at guinea pig colonic transit model assessed as reduction in time taken for excretion of first pellet at 0.03 mg/kg, sc by carmine red dye-based assay relative to vehicle-treated control; assay type: functional; parameters: scale not given: the % may be the effect or the level left; settings: route subcutaneous
Summary of the method: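 Conscious guinea pigs given sc doses of 0.03, 0.3 or 3 mg/kg or vehicle (2 mL/kg), n = 9–22 per group. Colonic transit was measured as time to excretion of the first fecal pellet containing carmine red dye marker. Compared with vehicle by ANOVA with Dunnett's post-hoc test, p < 0.05.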

[2] = Elimination half life in healthy human; assay type: ADME, organism-based; settings: in vivo, read-out: beta t1/2 (converted)
[3] = target: 5-hydroxytryptamine receptor 6 (Homo sapiens) (UniProt P50406); experiment: Inhibition of serotonin 5-HT6 receptor (unknown origin) at 1 uM
[4] = target: 5-hydroxytryptamine receptor 2B (Homo sapiens, UniProt P41595); experiment: Inhibition of serotonin 5-HT2B receptor (unknown origin) at 1 uM
[5] = Half life in beagle dog at 2 mg/kg, po; assay type: ADME, organism-based, Canis lupus familiaris; parameters: dose 2 mg/kg, route oral; settings: in vivo
[6] = target: 5-hydroxytryptamine receptor 4 (Homo sapiens, UniProt Q13639); experiment: Agonist activity at human recombinant 5HT4 receptor assessed as cAMP accumulation relative to 5-HT; assay type: functional
Summary of the method: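 cAMP accumulation in cells expressing human recombinant 5-HT4 receptor, reported as pEC50 with intrinsic activity as % of the maximum response achieved by 5-HT.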

Homo sapiens = organism: Homo sapiens; experiment: Increase in bowel movements in healthy human at 0.1 to 20 mg after 24 hrs relative to placebo
[7] = target: 5-hydroxytryptamine receptor 2A (Homo sapiens, UniProt P28223); experiment: Inhibition of serotonin 5-HT2A receptor (unknown origin) at 1 uM
[8] = target: T1, 5-hydroxytryptamine receptor 1A (Homo sapiens) (UniProt P08908); experiment: Inhibition of serotonin 5-HT1A receptor (unknown origin) at 1 uM
T1 sequence (whole entry): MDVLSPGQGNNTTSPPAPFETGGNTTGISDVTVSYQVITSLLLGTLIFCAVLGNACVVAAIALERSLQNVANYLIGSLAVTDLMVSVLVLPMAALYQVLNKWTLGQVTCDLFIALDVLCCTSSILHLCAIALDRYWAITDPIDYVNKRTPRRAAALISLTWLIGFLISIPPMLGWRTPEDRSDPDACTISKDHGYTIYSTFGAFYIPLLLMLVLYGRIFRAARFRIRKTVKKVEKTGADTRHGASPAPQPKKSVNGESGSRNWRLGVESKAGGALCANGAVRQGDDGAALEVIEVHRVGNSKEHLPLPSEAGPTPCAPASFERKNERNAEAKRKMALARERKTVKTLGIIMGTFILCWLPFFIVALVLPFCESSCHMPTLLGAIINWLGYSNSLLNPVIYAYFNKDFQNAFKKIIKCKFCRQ

[9] = Cmax in beagle dog at 2 mg/kg, po; assay type: ADME, organism-based, Canis lupus familiaris; parameters: dose 2 mg/kg, route oral; settings: in vivo
[10] = target: 5-hydroxytryptamine receptor 1B (Homo sapiens) (UniProt P28222); experiment: Inhibition of serotonin 5-HT1B receptor (unknown origin) at 1 uM
[11] = Cardiotoxicity in human coronary artery assessed as coronary artery constriction; assay type: toxicity, tissue-based
[12] = Half life in rat liver micrososmes; assay type: ADME, Microsome; settings: liver microsomes
[13] = target: 5-hydroxytryptamine receptor 5A (Homo sapiens) (UniProt P47898); experiment: Inhibition of serotonin 5-HT5A receptor (unknown origin) at 1 uM
[14] = AUC (0 to t) in Sprague-Dawley rat at 5 mg/kg, po; assay type: ADME, organism-based; parameters: dose 5 mg/kg, route oral; settings: plasma
[15] = Cardiotoxicity in dog coronary artery assessed as coronary artery constriction; assay type: toxicity, tissue-based, Canis lupus familiaris
[16] = target: T2, 5-hydroxytryptamine receptor 2C (Homo sapiens) (UniProt P28335); experiment: Inhibition of serotonin 5-HT2C receptor (unknown origin) at 1 uM
T2 sequence (whole entry): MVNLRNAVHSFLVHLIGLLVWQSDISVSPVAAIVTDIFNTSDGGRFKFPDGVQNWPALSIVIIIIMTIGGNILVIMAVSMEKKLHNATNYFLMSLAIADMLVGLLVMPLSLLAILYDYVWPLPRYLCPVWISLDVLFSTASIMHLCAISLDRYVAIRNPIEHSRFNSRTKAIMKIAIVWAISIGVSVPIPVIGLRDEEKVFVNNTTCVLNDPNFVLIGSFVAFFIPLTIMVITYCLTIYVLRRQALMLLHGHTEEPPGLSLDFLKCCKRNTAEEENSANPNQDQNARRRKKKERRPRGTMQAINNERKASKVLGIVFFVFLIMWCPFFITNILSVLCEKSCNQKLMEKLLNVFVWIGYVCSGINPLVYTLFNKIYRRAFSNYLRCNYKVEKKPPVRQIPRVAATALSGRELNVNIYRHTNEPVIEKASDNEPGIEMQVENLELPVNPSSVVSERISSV

[17] = target: T3, 5-hydroxytryptamine receptor 3A (Homo sapiens) (UniProt P46098); experiment: Inhibition of serotonin 5-HT3A receptor (unknown origin) at 1 uM
T3 sequence (whole entry): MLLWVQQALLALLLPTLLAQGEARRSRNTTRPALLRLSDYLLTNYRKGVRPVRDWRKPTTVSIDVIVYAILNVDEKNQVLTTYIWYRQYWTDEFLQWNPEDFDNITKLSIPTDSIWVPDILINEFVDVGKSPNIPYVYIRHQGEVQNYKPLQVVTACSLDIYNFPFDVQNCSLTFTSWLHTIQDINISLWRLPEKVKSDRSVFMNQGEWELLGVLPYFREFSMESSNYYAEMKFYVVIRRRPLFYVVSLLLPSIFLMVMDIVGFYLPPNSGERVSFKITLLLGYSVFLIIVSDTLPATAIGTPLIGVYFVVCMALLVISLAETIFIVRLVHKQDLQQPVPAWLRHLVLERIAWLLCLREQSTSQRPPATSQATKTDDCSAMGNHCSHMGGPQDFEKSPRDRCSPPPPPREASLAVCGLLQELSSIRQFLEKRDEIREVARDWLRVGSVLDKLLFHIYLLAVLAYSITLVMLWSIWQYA

[18] = Half life in Sprague-Dawley rat at 5 mg/kg, po; assay type: ADME, organism-based; parameters: dose 5 mg/kg, route oral; settings: in vivo
[19] = target: 5-hydroxytryptamine receptor 7 (Homo sapiens, UniProt P34969); experiment: Inhibition of serotonin 5-HT7 receptor (unknown origin) at 1 uM
[20] = AUC (0 to t) in beagle dog at 2 mg/kg, po; assay type: ADME, organism-based, Canis lupus familiaris; parameters: dose 2 mg/kg, route oral; settings: plasma
Rattus norvegicus [21] = experiment: Induction of 5-HT4 receptor-mediated esophageal relaxation in ID dosed rat; assay type: functional
Summary of the method: (§1)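 Anesthetized rats dosed intraduodenally over about 0.01–10 mg/kg. Esophageal relaxation was tracked by digital sonomicrometry as the change in inter-crystal distance (mm), n = 4–6. An ED50 was derived from the dose–response, and the dose giving a 0.1 mm relaxation response was calculated.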

[22] = Cmax in Sprague-Dawley rat at 5 mg/kg, po; assay type: ADME, organism-based; parameters: dose 5 mg/kg, route oral; settings: in vivo
Rattus norvegicus [23] = experiment: Agonist activity at 5HT4 receptor in ID dosed rat assessed as dose required to cause esophageal relaxation of 0.1 mm; assay type: functional; summary of the method: as §1
[24] = target: T4, 5-hydroxytryptamine receptor 3A (Homo sapiens, UniProt P46098); experiment: Binding affinity to human recombinant 5HT3 receptor
T4 sequence (P46098 whole entry): T3 sequence (whole entry)

[25] = target: 5-hydroxytryptamine receptor 4 (Cavia porcellus) (UniProt O70528)
[26] = Oral bioavailability in beagle dog at 2 mg/kg; assay type: ADME, organism-based, Canis lupus familiaris; settings: in vivo
[27] = Permeability across human Caco2 cells; assay type: ADME, cell-based; settings: Caco-2, read-out: Kp
[28] = Cardiotoxicity in pig coronary artery assessed as coronary artery constriction; assay type: toxicity, tissue-based, Sus scrofa
[29] = target: 5-hydroxytryptamine receptor 1D (Homo sapiens, UniProt P28221); experiment: Inhibition of serotonin 5-HT1D receptor (unknown origin) at 1 uM
Chain of 5-hydroxytryptamine receptor 1D (P28221 whole entry): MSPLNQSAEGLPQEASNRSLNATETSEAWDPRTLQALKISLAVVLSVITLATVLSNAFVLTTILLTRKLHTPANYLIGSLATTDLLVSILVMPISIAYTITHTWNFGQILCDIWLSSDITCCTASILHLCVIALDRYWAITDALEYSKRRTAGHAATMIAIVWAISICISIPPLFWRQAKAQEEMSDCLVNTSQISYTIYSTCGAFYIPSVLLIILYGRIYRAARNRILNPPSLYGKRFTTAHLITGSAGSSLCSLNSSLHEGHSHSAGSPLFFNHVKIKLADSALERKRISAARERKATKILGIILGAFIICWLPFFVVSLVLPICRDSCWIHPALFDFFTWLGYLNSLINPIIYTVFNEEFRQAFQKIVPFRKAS

Chain of 5-hydroxytryptamine receptor 2B (P41595 whole entry): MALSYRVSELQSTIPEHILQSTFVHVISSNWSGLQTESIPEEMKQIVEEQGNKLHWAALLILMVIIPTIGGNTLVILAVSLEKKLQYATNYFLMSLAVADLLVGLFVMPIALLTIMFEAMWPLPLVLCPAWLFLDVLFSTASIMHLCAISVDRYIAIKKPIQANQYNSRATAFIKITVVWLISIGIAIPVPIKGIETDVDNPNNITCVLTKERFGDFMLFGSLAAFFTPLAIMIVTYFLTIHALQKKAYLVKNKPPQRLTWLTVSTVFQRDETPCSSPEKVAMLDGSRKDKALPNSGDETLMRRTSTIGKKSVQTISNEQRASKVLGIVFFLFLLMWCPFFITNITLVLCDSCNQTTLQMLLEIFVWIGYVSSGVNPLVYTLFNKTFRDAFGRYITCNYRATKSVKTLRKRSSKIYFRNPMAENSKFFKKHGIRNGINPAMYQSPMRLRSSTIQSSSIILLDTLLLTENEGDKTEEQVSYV
Chain of 5-hydroxytryptamine receptor 4 (Cavia porcellus) (O70528 whole entry): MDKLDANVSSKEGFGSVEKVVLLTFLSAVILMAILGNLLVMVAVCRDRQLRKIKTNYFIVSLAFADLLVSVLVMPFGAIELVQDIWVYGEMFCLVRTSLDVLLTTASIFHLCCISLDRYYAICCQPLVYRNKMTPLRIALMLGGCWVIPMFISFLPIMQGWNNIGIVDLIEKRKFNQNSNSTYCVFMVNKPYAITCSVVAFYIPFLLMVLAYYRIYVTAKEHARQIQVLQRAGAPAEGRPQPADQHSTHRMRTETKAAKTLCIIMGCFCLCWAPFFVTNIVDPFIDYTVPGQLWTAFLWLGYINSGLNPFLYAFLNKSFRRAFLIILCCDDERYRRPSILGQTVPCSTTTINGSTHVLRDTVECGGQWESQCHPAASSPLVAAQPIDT
Chain of 5-hydroxytryptamine receptor 2A (P28223 whole entry): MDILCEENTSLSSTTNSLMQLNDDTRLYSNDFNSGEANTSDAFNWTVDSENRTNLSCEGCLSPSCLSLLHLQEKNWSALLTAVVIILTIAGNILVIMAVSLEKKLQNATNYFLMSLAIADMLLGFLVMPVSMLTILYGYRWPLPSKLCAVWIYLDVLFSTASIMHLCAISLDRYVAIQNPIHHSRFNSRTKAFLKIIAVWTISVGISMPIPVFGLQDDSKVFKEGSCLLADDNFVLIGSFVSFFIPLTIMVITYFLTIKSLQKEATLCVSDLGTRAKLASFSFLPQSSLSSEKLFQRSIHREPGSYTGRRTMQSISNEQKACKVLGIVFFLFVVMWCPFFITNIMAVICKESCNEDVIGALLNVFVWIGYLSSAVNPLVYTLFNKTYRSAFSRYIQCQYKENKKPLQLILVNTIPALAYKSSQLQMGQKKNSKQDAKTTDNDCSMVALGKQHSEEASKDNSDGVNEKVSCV
Chain of 5-hydroxytryptamine receptor 1B (Homo sapiens) (P28222 whole entry): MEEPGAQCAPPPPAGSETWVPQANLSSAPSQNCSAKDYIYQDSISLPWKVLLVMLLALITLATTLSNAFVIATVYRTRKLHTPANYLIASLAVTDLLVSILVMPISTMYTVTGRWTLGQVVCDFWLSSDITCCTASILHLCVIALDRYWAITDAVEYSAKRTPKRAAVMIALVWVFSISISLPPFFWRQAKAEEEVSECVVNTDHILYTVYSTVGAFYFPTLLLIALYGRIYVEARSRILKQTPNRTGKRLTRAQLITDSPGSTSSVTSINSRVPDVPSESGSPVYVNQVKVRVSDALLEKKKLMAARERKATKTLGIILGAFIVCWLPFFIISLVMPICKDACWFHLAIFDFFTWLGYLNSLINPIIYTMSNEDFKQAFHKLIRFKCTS
Chain of 5-hydroxytryptamine receptor 7 (P34969 whole entry): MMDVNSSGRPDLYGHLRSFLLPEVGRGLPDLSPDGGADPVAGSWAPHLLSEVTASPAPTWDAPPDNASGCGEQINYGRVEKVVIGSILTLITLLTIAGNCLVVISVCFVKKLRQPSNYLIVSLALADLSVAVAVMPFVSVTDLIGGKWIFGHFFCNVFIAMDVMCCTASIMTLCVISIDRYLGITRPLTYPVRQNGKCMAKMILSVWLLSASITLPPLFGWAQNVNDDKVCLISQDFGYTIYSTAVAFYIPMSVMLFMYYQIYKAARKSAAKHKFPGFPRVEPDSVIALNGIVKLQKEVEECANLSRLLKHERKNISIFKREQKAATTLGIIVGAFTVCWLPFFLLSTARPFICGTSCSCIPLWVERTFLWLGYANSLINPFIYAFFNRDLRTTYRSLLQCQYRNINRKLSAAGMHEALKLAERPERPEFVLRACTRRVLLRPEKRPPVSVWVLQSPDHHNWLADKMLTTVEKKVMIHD
Chain of 5-hydroxytryptamine receptor 6 (Homo sapiens) (P50406 whole entry): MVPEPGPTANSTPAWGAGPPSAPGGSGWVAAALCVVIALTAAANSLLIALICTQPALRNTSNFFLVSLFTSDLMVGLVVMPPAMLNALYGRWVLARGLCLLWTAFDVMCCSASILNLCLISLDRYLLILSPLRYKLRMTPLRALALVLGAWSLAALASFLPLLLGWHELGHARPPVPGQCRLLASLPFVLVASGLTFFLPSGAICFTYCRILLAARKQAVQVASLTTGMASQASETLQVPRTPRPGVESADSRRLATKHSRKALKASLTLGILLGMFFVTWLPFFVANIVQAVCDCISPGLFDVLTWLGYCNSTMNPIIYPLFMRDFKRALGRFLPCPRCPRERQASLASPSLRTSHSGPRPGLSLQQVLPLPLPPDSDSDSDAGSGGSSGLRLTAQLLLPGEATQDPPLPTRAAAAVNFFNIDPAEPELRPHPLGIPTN
Chain of 5-hydroxytryptamine receptor 5A (Homo sapiens) (P47898 whole entry): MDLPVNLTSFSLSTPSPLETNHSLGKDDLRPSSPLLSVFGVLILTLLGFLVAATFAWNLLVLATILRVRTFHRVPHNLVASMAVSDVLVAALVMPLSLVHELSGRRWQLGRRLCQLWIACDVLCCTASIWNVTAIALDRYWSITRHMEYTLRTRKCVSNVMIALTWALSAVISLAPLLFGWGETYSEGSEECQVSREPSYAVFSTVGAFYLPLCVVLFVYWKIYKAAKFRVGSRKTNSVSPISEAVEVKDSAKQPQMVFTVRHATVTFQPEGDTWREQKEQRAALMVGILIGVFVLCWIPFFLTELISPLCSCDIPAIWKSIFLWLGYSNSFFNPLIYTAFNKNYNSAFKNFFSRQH
Chain of 5-hydroxytryptamine receptor 4 (Q13639 whole entry): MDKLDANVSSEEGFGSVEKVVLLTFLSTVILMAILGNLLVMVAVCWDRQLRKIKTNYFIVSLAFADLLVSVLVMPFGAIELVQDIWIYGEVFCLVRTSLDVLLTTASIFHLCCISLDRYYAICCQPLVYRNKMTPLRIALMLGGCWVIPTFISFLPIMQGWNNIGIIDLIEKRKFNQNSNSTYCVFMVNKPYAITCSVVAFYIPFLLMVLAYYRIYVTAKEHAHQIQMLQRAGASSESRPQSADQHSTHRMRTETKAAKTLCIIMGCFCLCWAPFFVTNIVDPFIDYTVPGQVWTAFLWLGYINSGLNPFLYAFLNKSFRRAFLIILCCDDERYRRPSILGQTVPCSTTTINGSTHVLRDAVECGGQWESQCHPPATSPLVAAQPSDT

COC(=O)N1CCC(CN2CCC(CNC(=O)c3cccc4[nH]c(C(C)C)nc34)CC2)CC1
bioavailability [1]: 77%
Activity (Cavia porcellus): 40%
half-life [2]: 12 h
inhibition [3]: < 50%
inhibition [4]: < 50%
half-life [5]: 3.5 h
Intrinsic activity [6]: 83%
Activity (Homo sapiens): Active
inhibition [7]: < 50%
inhibition [8]: < 50%
Cmax [9]: 464 ng/mL
inhibition [10]: < 50%
Activity [11]: Non-toxic
half-life [12]: 1.43 h
inhibition [13]: < 50%
AUC(0-t) [14]: 1240 ng·h/mL
Activity [15]: Non-toxic
inhibition [16]: < 50%
inhibition [17]: < 50%
half-life [18]: 1.6 h
inhibition [19]: < 50%
AUC(0-t) [20]: 2280 ng·h/mL
Activity (Rattus norvegicus [21]): Dose-dependent effect
ED50 (Rattus norvegicus [21]): 0.15 mg/kg
Cmax [22]: 818 ng/mL
Activity (Rattus norvegicus [23]): 0.23 mg/kg
Ki [24]: 100 µM
pKb(app) [25]: 9.3
bioavailability [26]: 63%
Papp [27]: 54 ×10⁻⁶ cm/s
Activity [28]: Non-toxic
inhibition [29]: < 50%
